Measurements from ChEMBL document CHEMBL3045047, “Phytochemistry and nematicidal activity of the essential oils from 8 Greek Lamiaceae aromatic plants and 13 terpene components” (J Agric Food Chem, 2010).
Values after ≈ are worked out from the molar mass of the structure shown.

Key:
Type in all cases: functional, organism-based
Meloidogyne incognita [1] = assay: Nematicidal activity against Meloidogyne incognita J2 (root-knot nematode) larvae immersed in compound solution for 24 hr assessed as reduction in larval motility
Outline: (§1)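 J2 hatched at 28 °C in modified Baermann funnels from eggs extracted from roots with sodium hypochlorite. Ethanol stocks were diluted in water with Tween-20 (final ethanol ≤1%, Tween-20 ≤0.3% v/v), with water and solvent controls. Fifteen J2 per well, covered, dark, 28 °C. Motile/immotile scored microscopically. Control-corrected (Schneider-Orelli), six replicates, run twice. EC50 from log-logistic regression.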

Meloidogyne incognita [2] = assay: Nematicidal activity against Meloidogyne incognita J2 (root-knot nematode) larvae immersed in compound solution for 48 hr assessed as reduction in larval motility; outline: as §1
Meloidogyne incognita [3] = assay: Nematicidal activity against Meloidogyne incognita J2 (root-knot nematode) larvae immersed in compound solution for 96 hr assessed as reduction in larval motility; outline: as §1
Meloidogyne javanica = assay: Nematicidal activity against Meloidogyne javanica J2 (root-knot nematode) larvae immersed in compound solution for 48 hr assessed as reduction in larval motility

C=C(C)[C@H]1CC=C(C)CC1 [D-LIMONENE]
EC50 (Meloidogyne incognita [1]): > 1680 mg/L | EC50 (Meloidogyne incognita [2]): > 1680 mg/L | EC50 (Meloidogyne incognita [3]): > 1680 mg/L

Cc1ccc(C(C)C)c(O)c1 [THYMOL]
EC50 (Meloidogyne incognita [1]): 390 mg/L (≈ 2600 µM) | EC50 (Meloidogyne incognita [2]): 280 mg/L (≈ 1860 µM) | EC50 (Meloidogyne incognita [3]): 160 mg/L (≈ 1070 µM)

CC(C)=CCC/C(C)=C/CO [GERANIOL]
EC50 (Meloidogyne incognita [1]): 237 mg/L (≈ 1540 µM) | EC50 (Meloidogyne incognita [2]): 158 mg/L (≈ 1020 µM) | EC50 (Meloidogyne incognita [3]): 105 mg/L (≈ 681 µM)

C=CC(C)(O)CCC=C(C)C (stereo unspecified) [LINALOOL]
EC50 (Meloidogyne incognita [1]): 862 mg/L (≈ 5590 µM) | EC50 (Meloidogyne incognita [2]): 707 mg/L (≈ 4580 µM) | EC50 (Meloidogyne incognita [3]): 284 mg/L (≈ 1840 µM)

CC(C)=C1CC[C@@H](C)CC1=O [PULEGONE]
EC50 (Meloidogyne incognita [1]): 150 mg/L (≈ 985 µM) | EC50 (Meloidogyne incognita [2]): < 117 mg/L | EC50 (Meloidogyne incognita [3]): < 117 mg/L | EC50 (Meloidogyne javanica): 0.205 uL/ml

Cc1ccc(C(C)C)cc1O [CARVACROL]
EC50 (Meloidogyne incognita [1]): 264 mg/L (≈ 1760 µM) | EC50 (Meloidogyne incognita [2]): 176 mg/L (≈ 1170 µM) | EC50 (Meloidogyne incognita [3]): 117 mg/L (≈ 779 µM) | EC50 (Meloidogyne javanica): 0.128 uL/ml

C/C=C/c1ccc(OC)cc1 [ANETHOLE]
EC50 (Meloidogyne incognita [1]): 170 mg/L (≈ 1150 µM) | EC50 (Meloidogyne incognita [2]): 140 mg/L (≈ 945 µM) | EC50 (Meloidogyne incognita [3]): 124 mg/L (≈ 837 µM)

C=CCc1ccc(O)c(OC)c1 [EUGENOL]
EC50 (Meloidogyne incognita [1]): 256 mg/L (≈ 1560 µM) | EC50 (Meloidogyne incognita [2]): 192 mg/L (≈ 1170 µM) | EC50 (Meloidogyne incognita [3]): < 133 mg/L

C=C1CC/C=C(\C)CC[C@@H]2[C@@H]1CC2(C)C [BETA-CARYOPHYLLENE]
EC50 (Meloidogyne incognita [1]): > 1800 mg/L | EC50 (Meloidogyne incognita [2]): 433 mg/L (≈ 2120 µM) | EC50 (Meloidogyne incognita [3]): 307 mg/L (≈ 1500 µM)

C=C(C)[C@@H]1CC=C(C)C(=O)C1 [L-CARVONE]
EC50 (Meloidogyne incognita [1]): 115 mg/L (≈ 766 µM) | EC50 (Meloidogyne incognita [2]): < 120 mg/L | EC50 (Meloidogyne incognita [3]): < 120 mg/L

CC1=CCC(O)(C(C)C)CC1 (stereo unspecified) [TERPINEOL]
EC50 (Meloidogyne incognita [1]): 392 mg/L (≈ 2540 µM) | EC50 (Meloidogyne incognita [2]): 290 mg/L (≈ 1880 µM) | EC50 (Meloidogyne incognita [3]): 168 mg/L (≈ 1090 µM)

Cc1ccc(C(C)C)cc1 [P-CYMENE]
EC50 (Meloidogyne incognita [1]): > 1720 mg/L | EC50 (Meloidogyne incognita [2]): > 1720 mg/L | EC50 (Meloidogyne incognita [3]): > 1720 mg/L

CC12CCC(CC1)C(C)(C)O2 [EUCALYPTOL]
EC50 (Meloidogyne incognita [1]): > 1840 mg/L | EC50 (Meloidogyne incognita [2]): > 1840 mg/L | EC50 (Meloidogyne incognita [3]): 1600 mg/L (≈ 10400 µM)
